# Where two headings read alike, the source gives them in different places. Marks after values point to notes of the source that are not given here.
# Experiments:
# [1] = DPPH radical scavenging assay; details: for DPPH radical scavenging (antioxidant) activity, in words: 30, 90 and 120 minutes of exposure to DPPH; for DPPH scavenging IC50: tested up to 1 mg.mL^-1, IC50 impossible to determine
# Procedure, shortened: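 DPPH (250 µL of 0.91 mmol/L in methanol) was combined with 20–80 µL of a test compound stock and made up to 4 mL with methanol. Samples stood in the dark at room temperature for 30, 90 and 120 min before absorbance was read at 517 nm. Controls were DPPH without compound and ascorbic acid as positive control. Activity = (A0−A1)/A0×100, and IC50 came from scavenging-versus-concentration fits, in triplicate.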
# [2] = test system: Vibrio fischeri; experiment: Standard Microtox liquid-phase assay; assay type: cell-based, Vibrio fischeri (strain NRRL B-11177); details: for EC50, luminescence inhibition: 30 min of exposure, 15 °C, Passino's classification; for Ecotoxicity rank among the cholinium-based salts: EC50 in mmol.L^-1, Figure 2
# Procedure, shortened: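 Vibrio fischeri NRRL B-11177 was tested by the standard 81.9% liquid-phase protocol at 15 °C. Aqueous dilutions (0–81.9 wt% of stock) were used, with stock concentration corrected for water content by Karl Fischer titration. Luminescence was read after 5, 15 and 30 min and compared with a blank. EC50 and 95% confidence intervals were fitted to a logistic equation by non-linear least squares.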
# [3] = Thermogravimetric analysis; assay type: physicochemical; details: TGA onset, nitrogen atmosphere, 10 °C.min^-1
# [4] = test system: Raw 264.7 cells; experiment: Cytotoxicity, resazurin metabolic conversion, Raw 264.7; assay type: cell-based, mouse; details: for EC50: read-out: EC50, 50% decrease in cell viability
# Procedure, shortened: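 Mouse Raw 264.7 macrophages were kept in IMDM with 10% non-inactivated FBS and penicillin/streptomycin at 37 °C, 5% CO2. After 24 h attachment, cells received test compound at 1–5000 µM in full medium for 24 h. Resazurin (10% v/v) was added for the last 1 h, and resorufin absorbance was read at 570/600 nm relative to untreated cells. EC50 was fitted by non-linear least squares to a logistic model, from three independent experiments in triplicate.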
# [5] = test system: HaCaT cells; experiment: Cytotoxicity, resazurin metabolic conversion, HaCaT; assay type: cell-based, human
# Procedure, shortened: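 HaCaT keratinocytes were grown in high-glucose DMEM with 4 mM glutamine, 10% heat-inactivated FBS and penicillin/streptomycin at 37 °C under 5% CO2. After 24 h attachment in 96-well plates, cells were exposed for 24 h to test compound (1–5000 µM) in full medium. Resazurin (10% v/v) was present for the final 2 h. Absorbance was read at 570/600 nm and normalised to untreated cells. EC50 came from a logistic least-squares fit of three independent experiments run in triplicate.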
# [6] = Water solubility from saturated aqueous solution, UV quantification; assay type: physicochemical; details: 25 °C, pure water; for solubility at 72 h: water, thermodynamic from solid
# [7] = 25 °C; ref Queimada et al. 39; cited from earlier work
# [8] = test system: Raw 264.7 macrophages stimulated with LPS; experiment: Inhibition of LPS-induced NO production in macrophages; assay type: cell-based, mouse; details: 100 μM and 50 μM, pre-treated 1 hour, LPS 1 μg.mL^-1
# [9] = cited from earlier work
# [10] = Raw 264.7, 24 hours of exposure
# [11] = read-out: EC50, 50% decrease in cell viability, 24 hours of exposure
# [12] = Homo sapiens, 24 h, read-out: EC50, 50% decrease in cell viability
smiles,measurement,setting,value
"COc1cc(C(=O)[O-])ccc1O.C[N+](C)(C)CCO [[Chol][Van], (2-hydroxyethyl) trimethylammonium 4-hydroxy-3-methoxybenzoate]","DPPH radical scavenging (antioxidant) activity, in words",[1],significantly higher DPPH radical scavenging activity than vanillic acid
same,"EC50, luminescence inhibition",[2],> 1000 mg/L
same,Temperature of decomposition (Td),[3],186.8 ºC
"O=C(O)c1cc(O)c(O)c(O)c1 [[Chol][Gal], (2-hydroxyethyl) trimethylammonium 3,4,5-trihydroxybenzoate]",EC50,[4]; [10],0.836 mM
same,EC50,[5]; [11],0.303 mM
"COc1cc(C(=O)O)ccc1O [vanillic acid, reference compound]",Temperature of decomposition (Td),[3],233.7 ºC
"COc1cc(C(=O)[O-])cc(OC)c1O.C[N+](C)(C)CCO [[Chol][Syr], (2-hydroxyethyl) trimethylammonium 4-hydroxy-3,5-dimethoxybenzoate]",Temperature of decomposition (Td),[3],178.9 ºC
same,Water solubility ± std,[6],2793.71 ± 17.98 mmol/L
"O=C(O)/C=C/c1ccc(O)c(O)c1 [caffeic acid, reference compound]",EC50,"[4]; Mus musculus, RAW264.7, 24 h",2 mM
same,EC50,[5]; [12],1.8 mM
same,solubility at 72 h,[6],3.84 ± 0.04 mM
"O=c1oc2c(O)c(O)cc3c(=O)oc4c(O)c(O)cc1c4c23 [ellagic acid, reference compound]",Temperature of decomposition (Td),[3],472.6 ºC
same,Water solubility ± std,[7],1.26E-02 ± 3.31E-04 ^b mmol.L^-1
"O=C(O)/C=C/c1ccc(O)c(O)c1 [[Chol][Caf], (2-hydroxyethyl) trimethylammonium (E)-3-(3,4-dihydroxyphenyl)acrylate]",EC50,[4]; [10],2.34 mM
same,EC50,[5]; [11],1.79 mM
"O=C(O)c1ccccc1O [salicylic acid, reference compound]",DPPH scavenging IC50,[1],> 1 mg/mL
same,Temperature of decomposition (Td),[3],183.9 ºC
"C[N+](C)(C)CCO.O=C([O-])/C=C/c1ccc(O)c(O)c1 [[Chol][Caf], (2-hydroxyethyl) trimethylammonium (E)-3-(3,4-dihydroxyphenyl)acrylate]",Effect on LPS-induced NO production,[8],significantly inhibit the LPS-induced NO increase
"O=C(O)c1cc(O)c(O)c(O)c1 [gallic acid, 3,4,5-trihydroxybenzoic acid, reference compound]",EC50,"[4]; Mus musculus, RAW264.7, 24 h",0.591 mM
same,Effect on LPS-induced NO production,[8],neither [Chol][Gal] nor gallic acid decrease the LPS-induced NO production
same,EC50,[5]; [12],0.267 mM
same,Temperature of decomposition (Td),[3],262.5 ºC
same,solubility at 72 h,[6],71.3 ± 2.7 mM
"C[N+](C)(C)CCO.C[N+](C)(C)CCO.O=c1oc2c(O)c([O-])cc3c(=O)oc4c(O)c([O-])cc1c4c23 [[Chol]2[Ell], di((2-hydroxyethyl)trimethylammonium) 3,8-dihydroxy-5,10-dioxo-5,10-dihydrochromeno[5,4,3-cde]chromene-2,7-bis(olate)]","DPPH radical scavenging (antioxidant) activity, in words",[1],highest antioxidant activity
same,Cell viability at maximum concentration achieved,"[4]; 125 µM, Raw 264.7",not observed a decrease in the cell viability
same,Effect on LPS-induced NO production,[8],significantly inhibit the LPS-induced NO increase
same,Cell viability at maximum concentration achieved,[5]; 125 µM,not observed a decrease in the cell viability
same,Temperature of decomposition (Td),[3],265 ºC
same,Temperature of decomposition (Td),[3]; listed as [Chol]2 [Ell],265.0 ºC
same,Water solubility ± std,[6],622.97 ± 36.98 mmol/L
"C[N+](C)(C)CCO.O=C([O-])c1ccccc1O [[Chol][Sal], (2-hydroxyethyl) trimethylammonium 2-hydroxybenzoate, reference compound]",DPPH scavenging IC50,[1],> 1 mg/mL
same,Ecotoxicity rank among the cholinium-based salts,[2],most toxic
same,Temperature of decomposition (Td),[3],226.0 ºC
same,Water solubility ± std,[6],Completely miscible
"C[N+](C)(C)CCO.[Cl-] [cholinium chloride, Cholinium chloride]",Decomposition temperature,[9],circa 305 ºC
"C[N+](C)(C)CCO.O=C([O-])c1cc(O)c(O)c(O)c1 [[Chol][Gal], (2-hydroxyethyl) trimethylammonium 3,4,5-trihydroxybenzoate]","EC50, luminescence inhibition",[2],> 1000 mg/L
same,Ecotoxicity rank among the cholinium-based salts,[2],less toxic
same,Effect on LPS-induced NO production,[8],neither [Chol][Gal] nor gallic acid decrease the LPS-induced NO production
same,Temperature of decomposition (Td),[3],185.3 ºC
same,Water solubility ± std,[6],2402.27 ± 6.09 mmol/L

# Reference: publication PMC5330449 (ACS sustainable chemistry & engineering, 2015)
